Measured values from ChEMBL document CHEMBL5260797, “N-(1-Benzyl-3,5-dimethyl-1H-pyrazol-4-yl)benzamides: Antiproliferative Activity and Effects on mTORC1 and Autophagy” (ACS Med Chem Lett, 2017).
Converted amounts (≈) assume the structure as drawn. The source made the active and inactive calls. The rule behind the calls is not given here.

Key:
MIA PaCa-2 = assay: Antiproliferative activity against human MIA PaCa-2 cells assessed as cell viability measured after 72 hrs by MTT assay; format: functional, cell-based; conditions: MIA PaCa-2, 72 h
Method in brief: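 MIA PaCa-2 pancreatic cancer cells; EC50 values determined in triplicate.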

ARPE-19 [1] = assay: Induction of autophagy in human ARPE-19 cells assessed fold increase in LC3 turnover at 10 uM pretreated measured after 1 hr under refeed condition by Westernblot analysis; format: functional
Method in brief: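 ARPE-19 cells pretreated 30 min with 10 μM compound or DMSO, starved 4 h in EBSS, then refed 1 h in complete medium with compound or DMSO. LC3-II/actin quantified by Western blot and expressed as fold increase over DMSO control, n = 3.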

mTORC1 (Homo sapiens) [2] = target: T1, mTORC1 (Homo sapiens) (UniProt P42345+Q8N122+Q9BVC4); assay: Inhibition of mTORC1 reactivation in human ARPE-19 cells at 25 to 50 uM preincubated for 4 hrs under starvation/refeed condition measured after 1 hr in complete medium by Western blot analysis; format: cell-based; conditions: dose 25-50 µM, time 5.0 hrs
T1 sequence (Q8N122 whole entry, looked up, other chains not shown): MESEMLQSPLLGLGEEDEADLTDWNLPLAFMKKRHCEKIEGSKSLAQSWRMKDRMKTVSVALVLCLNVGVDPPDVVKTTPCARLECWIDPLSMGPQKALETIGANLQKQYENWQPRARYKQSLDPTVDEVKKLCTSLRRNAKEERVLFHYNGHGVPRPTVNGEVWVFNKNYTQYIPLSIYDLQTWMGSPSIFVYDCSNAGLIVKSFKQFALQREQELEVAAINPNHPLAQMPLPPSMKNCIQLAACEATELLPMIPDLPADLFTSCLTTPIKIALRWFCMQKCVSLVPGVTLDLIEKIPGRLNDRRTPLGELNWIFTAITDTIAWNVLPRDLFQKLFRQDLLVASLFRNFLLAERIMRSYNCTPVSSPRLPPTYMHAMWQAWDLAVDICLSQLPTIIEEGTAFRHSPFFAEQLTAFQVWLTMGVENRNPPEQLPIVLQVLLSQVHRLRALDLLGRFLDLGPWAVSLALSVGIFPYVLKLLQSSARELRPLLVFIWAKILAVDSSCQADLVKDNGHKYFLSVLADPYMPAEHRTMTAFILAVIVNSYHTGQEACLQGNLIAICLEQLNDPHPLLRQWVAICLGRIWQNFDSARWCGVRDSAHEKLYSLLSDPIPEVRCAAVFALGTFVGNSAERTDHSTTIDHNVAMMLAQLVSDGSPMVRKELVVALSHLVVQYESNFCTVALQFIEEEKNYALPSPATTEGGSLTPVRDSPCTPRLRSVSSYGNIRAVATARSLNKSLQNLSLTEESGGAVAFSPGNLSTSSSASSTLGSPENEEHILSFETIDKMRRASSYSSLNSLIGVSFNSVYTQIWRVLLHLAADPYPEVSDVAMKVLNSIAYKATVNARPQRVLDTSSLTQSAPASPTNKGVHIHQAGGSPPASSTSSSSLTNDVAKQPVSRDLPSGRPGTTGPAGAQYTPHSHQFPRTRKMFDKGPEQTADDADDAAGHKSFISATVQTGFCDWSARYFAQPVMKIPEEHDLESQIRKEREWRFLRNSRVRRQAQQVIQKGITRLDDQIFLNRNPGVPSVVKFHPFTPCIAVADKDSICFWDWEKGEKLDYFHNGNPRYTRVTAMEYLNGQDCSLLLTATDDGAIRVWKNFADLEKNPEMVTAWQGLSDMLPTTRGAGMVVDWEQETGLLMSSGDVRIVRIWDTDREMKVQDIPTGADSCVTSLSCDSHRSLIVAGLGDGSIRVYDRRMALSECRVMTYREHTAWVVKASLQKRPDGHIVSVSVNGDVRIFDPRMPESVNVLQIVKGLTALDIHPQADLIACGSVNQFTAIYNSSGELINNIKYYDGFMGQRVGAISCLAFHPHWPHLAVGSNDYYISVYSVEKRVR
T1 sequence (Q9BVC4 whole entry, looked up, other chains not shown): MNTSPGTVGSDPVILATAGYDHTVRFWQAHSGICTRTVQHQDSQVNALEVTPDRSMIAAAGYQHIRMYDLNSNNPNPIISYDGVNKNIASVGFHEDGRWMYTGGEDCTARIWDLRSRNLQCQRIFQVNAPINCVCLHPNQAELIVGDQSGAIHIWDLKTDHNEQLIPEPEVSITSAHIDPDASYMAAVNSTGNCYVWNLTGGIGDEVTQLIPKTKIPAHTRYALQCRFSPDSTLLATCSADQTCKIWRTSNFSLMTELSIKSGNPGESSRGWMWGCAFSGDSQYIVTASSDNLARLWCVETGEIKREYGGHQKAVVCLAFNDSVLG

mTORC1 (Homo sapiens) [3] = target: T1, mTORC1 (Homo sapiens); assay: Inhibition of mTORC1 reactivation in human ARPE-19 cells assessed as reduction of P70 phosphorylation at 10 uM preincubated for 4 hrs under starvation/refeed condition measured after 1 hr in complete medium by Western blot analysis; format: cell-based; conditions: time 5.0 hrs
Method in brief: (§1)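 ARPE-19 cells starved 4 h in EBSS, then refed 1 h in complete medium with 10 μM compound or DMSO. mTORC1 reactivation read by Western blot as phosphorylation of P70 and 4EBP1.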

[4] = Metabolic stability in human plasma assessed as parent compound remaining measured after 6 hrs by LC-MS/MS analysis; format: ADME, cell-free; conditions: read-out: Stability
ARPE-19 [5] = assay: Induction of autophagy in human ARPE-19 cells assessed as fold increase in LC3 turnover at 50 uM measured after 4 hrs by Western blot analysis; format: functional
Method in brief: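 ARPE-19 human retinal pigment epithelial cells exposed 4 h to compound or DMSO in complete medium without starvation. LC3 conversion read by Western blot as LC3-II/actin ratio and expressed as fold increase over DMSO control, n = 3.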

mTORC1 (Homo sapiens) [6] = target: T1, mTORC1 (Homo sapiens); assay: Inhibition of mTORC1 reactivation in human ARPE-19 cells assessed as reduction of 4E-BP1 phosphorylation at 10 uM preincubated for 4 hrs under starvation/refeed condition measured after 1 hr in complete medium by Western blot analysis; format: cell-based; conditions: time 5.0 hrs; method in brief: as §1
ARPE-19 [7] = assay: Induction of autophagy in human ARPE-19 cells assessed as increase in LC3-labeled punctae at 25 uM measured after 4 hrs by immunofluorescence analysis relative to control; format: functional, cell-based
Method in brief: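 ARPE-19 cells treated 4 h at 25 μM in complete medium without starvation, or with DMSO. LC3 punctae detected by immunofluorescence, with CD63 as late endosomal/lysosomal marker.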

[8] = Metabolic stability in human plasma assessed as parent compound remaining measured after 24 hrs by LC-MS/MS analysis; format: ADME, cell-free; conditions: read-out: Stability
ARPE-19 [9] = assay: Inhibition of autophagy in human ARPE-19 cells assessed as fold decrease in LC3 turnover at 10 uM pretreated for 30 mins with cells followed by incubation for 4 hrs under starvation condition by Western blot analysis; conditions: time 4.5 hrs
ARPE-19 [10] = assay: Induction of autophagy in human ARPE-19 cells assessed as appearance of abnormal punctae at 25 uM measured after 1 hr under starvation/refeed condition by immunofluorescence analysis; format: functional, cell-based
Method in brief: (§2)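 ARPE-19 cells starved 4 h in EBSS, then refed 1 h in complete medium containing 25 μM compound or DMSO. LC3 punctae imaged by immunofluorescence, with CD63 co-stain.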

ARPE-19 [11] = assay: Induction of autophagy in human ARPE-19 cells assessed as increase in LC3-2 conversion measured after 4 hrs by Western blot analysis; format: functional, cell-based; conditions: dose 25-50 µM
Method in brief: (§3)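 ARPE-19 cells treated 4 h in complete medium without starvation with increasing concentrations (10, 25, 50 μM) or DMSO. LC3 detected by Western blot; LC3-II/actin ratio expressed as fold increase over DMSO control, n = 3.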

ARPE-19 [12] = assay: Induction of autophagy in human ARPE-19 cells assessed as LC3 level at 25 uM measured after 4 hrs under starvation/refeed condition by immunofluorescence analysis; format: functional, cell-based; method in brief: as §2
ARPE-19 [13] = assay: Induction of autophagy in human ARPE-19 cells assessed as appearance of LC3 non-uniformed shapes at 25 uM pretreated for 30 mins with cells followed by incubation for 4 hrs under starvation condition by immunofluorescence analysis; format: functional, cell-based; conditions: time 4.5 hrs
Method in brief: (§4)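 ARPE-19 cells starved 4 h in EBSS with 25 μM compound or DMSO. LC3-labeled structures imaged by immunofluorescence, with CD63 as late endosomal/lysosomal marker.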

[14] = Metabolic stability in mouse plasma assessed as parent compound remaining measured after 6 hrs by LC-MS/MS analysis; format: ADME, cell-free; conditions: read-out: Stability
ARPE-19 [15] = assay: Induction of autophagy in human ARPE-19 cells assessed as increase in LC3-2 conversion at 10 uM measured after 4 hrs by Western blot analysis; format: functional, cell-based; method in brief: as §3
[16] = Metabolic stability in mouse plasma assessed as parent compound remaining measured after 24 hrs by LC-MS/MS analysis; format: ADME, cell-free; conditions: read-out: Stability
mTORC1 (Homo sapiens) [17] = target: T1, mTORC1 (Homo sapiens); assay: Inhibition of mTORC1 in human ARPE19 cells measured after 4 hrs by Western blot analysis; format: cell-based; conditions: ARPE-19, dose 10-50 µM
Method in brief: (§5)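 ARPE-19 cells treated 4 h without starvation with increasing concentrations or DMSO. Basal mTORC1 activity measured by Western blot as phosphorylated P70/total P70, with DMSO set to 100%.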

[18] = Cytotoxicity against human ARPE-19 cells assessed as cell viability measured after 72 hrs by MTT assay; format: toxicity, cell-based
ARPE-19 [19] = assay: Induction of autophagy in human ARPE-19 cells assessed as LC3 enlarged structures at 25 uM pretreated for 30 mins with cells followed by incubation for 4 hrs under starvation condition by immunofluorescence analysis; format: functional, cell-based; conditions: time 4.5 hrs; method in brief: as §4
ARPE-19 [20] = assay: Induction of autophagy in human ARPE-19 cells assessed as decrease in LC3-2/actin ratio at 10 uM pretreated for 30 mins with cells followed by incubation for 4 hrs under starvation condition in presence of bafilomycin by Western blot analysis; format: functional, cell-based; conditions: time 4.5 hrs
Method in brief: (§6)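 ARPE-19 cells pretreated 30 min at 10 μM (or DMSO). Then 4 h with compound in EBSS starvation medium, or in EBSS with 100 nM bafilomycin. LC3-II/actin quantified by Western blot as fold of DMSO control, n = 3.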

[21] = Thermodynamic aqueous solubility of the compound at pH 7.4 measured after 48 hrs by UV-spectrometry method; format: physicochemical; conditions: read-out: Therm_solubility
ARPE-19 [22] = assay: Induction of autophagy in human ARPE-19 cells assessed as decrease in LC3-2/actin ratio at 10 uM pretreated for 30 mins with cells followed by incubation for 4 hrs under starvation condition by Western blot analysis; format: functional, cell-based; conditions: time 4.5 hrs; method in brief: as §6
ARPE-19 [23] = assay: Induction of autophagy in human ARPE-19 cells assessed as increase in LC3-2 conversion at 25 to 50 uM measured after 4 hrs by Western blot analysis; format: functional, cell-based; conditions: dose 25-50 µM; method in brief: as §3
ARPE-19 [24] = assay: Reduction in autophagic flux in human ARPE-19 cells at 25 uM incubated for 4 hrs in complete medium in presence of bafilomycin; format: functional, cell-based
Method in brief: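 ARPE-19 cells in full medium with 100 nM bafilomycin plus compound or DMSO. Autophagic flux read as LC3-II by Western blot.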

ARPE-19 [25] = assay: Induction of autophagy in human ARPE-19 cells assessed as LC3 accumulation at 25 to 50 uM measured after 4 hrs under refeed condition by immunofluorescence analysis; format: functional, cell-based; conditions: dose 25-50 µM
mTORC1 (Homo sapiens) [26] = target: T1, mTORC1 (Homo sapiens); assay: Inhibition of mTORC1 in human ARPE19 cells at 10 to 50 uM measured after 4 hrs by Western blot analysis related to control; format: cell-based; conditions: ARPE-19, dose 10-50 µM; method in brief: as §5
mTORC1 (Homo sapiens) [27] = target: T1, mTORC1 (Homo sapiens); assay: Inhibition of mTORC1 in human ARPE19 cells assessed as decrease in P70/total P70 phosphorylation level at 10 uM measured after 4 hrs by Western blot analysis; format: cell-based; conditions: ARPE-19; method in brief: as §5

Work on `CNC(=O)c1cccc(Cn2nc(C)c(NC(=O)c3ccc(COc4cccc(OC)c4)cc3)c2C)c1` yielded an EC50 (MIA PaCa-2) of 6.2 µM.

For `Cc1nn(Cc2ccc(C(N)=O)cc2)c(C)c1NC(=O)c1ccc(COc2ccccc2)cc1`, the EC50 (MIA PaCa-2) was > 100 µM.

In the case of `Cc1nn(Cc2cccc(C(N)=O)c2)c(C)c1NC(=O)c1ccc(COc2ccccc2)cc1`, the EC50 (MIA PaCa-2) is reported as 9.2 µM.

Compound `CNC(=O)c1cccc(Cn2nc(C)c(NC(=O)c3ccc(COc4ccc(Cl)cc4)cc3)c2C)c1` has an EC50 (MIA PaCa-2) of 4.2 µM.

For `Fc1ccc(CNc2ncnc3ccc(F)cc23)cc1`, the EC50 (MIA PaCa-2) was 20 µM.

For `CNC(=O)c1cccc(Cn2nc(C)c(NC(=O)c3ccc(COc4cccc(Cl)c4)cc3)c2C)c1`, the EC50 (MIA PaCa-2) was 5.9 µM.

With `CCNC(=O)c1cccc(Cn2nc(C)c(NC(=O)c3ccc(COc4ccccc4)cc3)c2C)c1` the EC50 (MIA PaCa-2) was 11 µM.

In the case of `CNC(=O)c1cccc(Cn2nc(C)c(NC(=O)c3ccc(COc4ccc(C(F)(F)F)cc4C)cc3)c2C)c1`, the “fold change (FC)” value (ARPE-19 [1]) is reported as 1.7, the Activity (mTORC1 (Homo sapiens) [2]) is reported as “Active” and the Activity (mTORC1 (Homo sapiens) [3]) is reported as “Active”. For the same compound, the EC50 (MIA PaCa-2) was 0.62 µM, the remaining at 6 h [4] was 98% and the “fold change (FC)” value (ARPE-19 [5]) was 3.3. The Activity (mTORC1 (Homo sapiens) [6]) was “Active”, the Activity (ARPE-19 [7]) was “Active” and the remaining at 24 h [8] was 100%. For the same compound, the “fold change (FC)” value (ARPE-19 [9]) was 1.7, the Activity (ARPE-19 [10]) was “Active” and the Activity (ARPE-19 [11]) was “Dose-Dependent Effect”. For the same compound, the Activity (ARPE-19 [12]) was “Active”, the Activity (ARPE-19 [13]) was “Active” and the remaining at 6 h [14] was 88%. The Activity (ARPE-19 [15]) was “Active”, the remaining at 24 h [16] was 93% and the inhibition (mTORC1 (Homo sapiens) [17]) was “Dose-Dependent Effect”. The EC50 at 72 h [18] was 7.1 µM, the Activity (ARPE-19 [19]) was “Active” and the Activity (ARPE-19 [20]) was “inactive”. For the same compound, the solubility thermodynamic at 48 h [21] was 166 µM (≈ 91.4 µg/mL), the Activity (ARPE-19 [22]) was “Active” and the Activity (ARPE-19 [23]) was “Active”. For the same compound, the Activity (ARPE-19 [24]) was “inactive”, the Activity (ARPE-19 [25]) was “Active” and the inhibition (mTORC1 (Homo sapiens) [26]) was 78%. For the same compound, the inhibition (mTORC1 (Homo sapiens) [27]) was “Active”.

With `Cc1nn(Cc2ccccc2C(N)=O)c(C)c1NC(=O)c1ccc(COc2ccccc2)cc1` the EC50 (MIA PaCa-2) was 42 µM.

For `C#Cc1cccc(Nc2ncnc3cc(OCCOC)c(OCCOC)cc23)c1` [ERLOTINIB], the EC50 (MIA PaCa-2) was 27 µM.

`CNC(=O)c1cccc(Cn2nc(C)c(NC(=O)c3ccc(COc4ccc(C)cc4)cc3)c2C)c1` showed an EC50 (MIA PaCa-2) of 2.6 µM.

Compound `CNC(=O)c1cccc(Cn2nc(C)c(NC(=O)c3ccc(COc4ccccc4C(F)(F)F)cc3)c2C)c1` has an EC50 (MIA PaCa-2) of 10 µM.

For `Cc1nn(Cc2ccccc2)c(C)c1NC(=O)c1ccc(COc2ccccc2)cc1`, the EC50 (MIA PaCa-2) was 10 µM.

`Cc1nn(Cc2cccc(C(=O)Nc3ccccc3)c2)c(C)c1NC(=O)c1ccc(COc2ccccc2)cc1` gave an EC50 (MIA PaCa-2) of 6.4 µM.
